# Source: ChEMBL document CHEMBL1151781, “Selectivity of inhibitors of endocannabinoid biosynthesis evaluated by activity-based protein profiling” (Bioorg Med Chem Lett, 2008)
# Activity calls are given as the source filed them. The calls are words filed in the database; no cut-off is given here.
# Experiments:
# [1] = biological target: T1, Lysophosphatidylserine lipase ABHD12 (Mus musculus) (UniProt Q99LR1); test: Inhibition of ABHD12 in mouse brain at 0.01 to 100 uM treated for 30 mins by SDS-PAGE using rhodamine-tagged FP probe; type: tissue-based
# T1 sequence (whole entry): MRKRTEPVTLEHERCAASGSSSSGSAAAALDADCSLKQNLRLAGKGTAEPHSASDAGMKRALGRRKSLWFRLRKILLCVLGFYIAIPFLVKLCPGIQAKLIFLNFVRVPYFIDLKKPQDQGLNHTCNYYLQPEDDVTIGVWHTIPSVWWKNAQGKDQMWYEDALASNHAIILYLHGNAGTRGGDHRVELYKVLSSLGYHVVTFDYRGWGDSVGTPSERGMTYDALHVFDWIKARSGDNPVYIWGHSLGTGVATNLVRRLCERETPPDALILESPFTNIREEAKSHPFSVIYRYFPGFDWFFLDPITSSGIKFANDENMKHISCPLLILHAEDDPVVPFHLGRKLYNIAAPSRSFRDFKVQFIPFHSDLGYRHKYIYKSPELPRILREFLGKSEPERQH
# How it was run: (§1)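 Mouse brain membrane proteome preincubated with inhibitor across 0.01-100 μM for 30 min. A rhodamine-tagged fluorophosphonate probe (FP-Rh) was then added for 60 min. Samples were resolved by SDS-PAGE, and probe labeling of each hydrolase band was read by in-gel fluorescence scanning.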
# [2] = biological target: T2, Phosphatidylserine lipase ABHD16A (Mus musculus) (UniProt Q9Z1Q2); test: Inhibition of BAT5 in mouse brain at 0.01 to 100 uM treated for 30 mins by SDS-PAGE using rhodamine-tagged FP probe; type: tissue-based; how it was run: as §1
# T2 sequence (whole entry): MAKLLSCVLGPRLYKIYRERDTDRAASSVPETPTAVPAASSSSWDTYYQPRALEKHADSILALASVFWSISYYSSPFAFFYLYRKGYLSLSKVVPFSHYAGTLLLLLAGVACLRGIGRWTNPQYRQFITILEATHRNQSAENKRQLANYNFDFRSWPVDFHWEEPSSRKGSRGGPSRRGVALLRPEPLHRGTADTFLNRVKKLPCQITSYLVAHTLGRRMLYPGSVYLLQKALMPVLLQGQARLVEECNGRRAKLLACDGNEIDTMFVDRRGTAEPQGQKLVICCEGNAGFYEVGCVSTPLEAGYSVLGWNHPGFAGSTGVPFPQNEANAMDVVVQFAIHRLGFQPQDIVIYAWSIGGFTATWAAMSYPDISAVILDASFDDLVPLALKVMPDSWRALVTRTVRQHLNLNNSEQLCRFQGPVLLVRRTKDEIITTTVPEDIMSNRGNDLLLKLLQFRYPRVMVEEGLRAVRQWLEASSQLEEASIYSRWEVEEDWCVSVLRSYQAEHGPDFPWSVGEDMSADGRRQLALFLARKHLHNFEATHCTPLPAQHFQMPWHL
# [3] = biological target: T3, Diacylglycerol lipase-alpha (Mus musculus) (UniProt Q6WQJ1); test: Inhibition of DAGLalpha in mouse brain assessed as >15 average spectral count at 50 uM treated for 30 mins by ABPP-MudPIT assay; type: tissue-based
# T3 sequence (whole entry): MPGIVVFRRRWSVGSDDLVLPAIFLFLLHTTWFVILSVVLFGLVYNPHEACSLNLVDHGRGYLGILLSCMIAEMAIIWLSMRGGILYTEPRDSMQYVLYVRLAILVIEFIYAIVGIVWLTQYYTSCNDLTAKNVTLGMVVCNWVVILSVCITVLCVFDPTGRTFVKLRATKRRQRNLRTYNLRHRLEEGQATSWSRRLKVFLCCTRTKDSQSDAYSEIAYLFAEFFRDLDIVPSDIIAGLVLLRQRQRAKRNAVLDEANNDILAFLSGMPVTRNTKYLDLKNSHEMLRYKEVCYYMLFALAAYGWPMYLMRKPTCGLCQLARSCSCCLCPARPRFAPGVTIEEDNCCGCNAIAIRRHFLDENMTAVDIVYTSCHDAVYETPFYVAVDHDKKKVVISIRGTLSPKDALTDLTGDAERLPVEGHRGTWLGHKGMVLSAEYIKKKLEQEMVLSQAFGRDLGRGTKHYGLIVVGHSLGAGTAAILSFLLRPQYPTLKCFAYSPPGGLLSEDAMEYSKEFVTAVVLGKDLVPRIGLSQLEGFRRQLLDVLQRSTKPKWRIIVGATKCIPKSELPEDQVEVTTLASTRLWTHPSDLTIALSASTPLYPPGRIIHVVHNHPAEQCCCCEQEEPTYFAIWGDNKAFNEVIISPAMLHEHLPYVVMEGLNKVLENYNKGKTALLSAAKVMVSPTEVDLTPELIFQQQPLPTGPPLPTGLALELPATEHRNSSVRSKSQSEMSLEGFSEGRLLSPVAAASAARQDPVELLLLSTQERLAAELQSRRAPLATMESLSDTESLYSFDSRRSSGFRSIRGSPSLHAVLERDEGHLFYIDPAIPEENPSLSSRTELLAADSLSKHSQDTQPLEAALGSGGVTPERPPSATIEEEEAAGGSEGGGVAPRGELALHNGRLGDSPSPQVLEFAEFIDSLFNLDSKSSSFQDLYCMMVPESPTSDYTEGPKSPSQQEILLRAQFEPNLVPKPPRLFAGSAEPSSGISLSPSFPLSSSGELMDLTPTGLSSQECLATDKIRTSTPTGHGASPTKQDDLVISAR
# [4] = biological target: Lysophosphatidylserine lipase ABHD12 (Homo sapiens, UniProt Q8N2K0); test: Inhibition of recombinant ABHD12 transfected in HEK293T cells by SDS-PAGE using rhodamine-tagged FP probe; type: cell-based, HEK-293T
# Sequence of Lysophosphatidylserine lipase ABHD12 (Q8N2K0 whole entry): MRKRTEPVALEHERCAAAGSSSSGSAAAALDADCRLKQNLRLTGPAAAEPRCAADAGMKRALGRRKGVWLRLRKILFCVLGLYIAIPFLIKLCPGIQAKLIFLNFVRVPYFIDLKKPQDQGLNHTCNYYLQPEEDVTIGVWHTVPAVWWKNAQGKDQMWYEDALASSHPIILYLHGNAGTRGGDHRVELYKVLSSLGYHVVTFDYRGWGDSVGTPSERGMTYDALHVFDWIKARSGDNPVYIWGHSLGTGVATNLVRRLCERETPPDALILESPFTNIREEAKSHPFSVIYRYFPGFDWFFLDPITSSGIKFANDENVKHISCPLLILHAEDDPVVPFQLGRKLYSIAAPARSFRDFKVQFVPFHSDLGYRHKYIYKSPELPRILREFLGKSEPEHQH
# How it was run: (§2)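 HEK293T cells were transfected with cDNA for the target hydrolase. The transfected proteome was treated with inhibitor across 0.01-100 μM, then labeled with rhodamine-tagged fluorophosphonate probe (FP-Rh). Loss of probe labeling was read to give IC50. Values are means ± standard errors of three independent experiments.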
# [5] = biological target: Diacylglycerol lipase-beta (Homo sapiens) (UniProt Q8NCG7); test: Inhibition of recombinant DAGLbeta overexpressed in african green monkey COS7 cells assessed as accumulation of 2-arachidonoylglycerol […]; type: cell-based; conditions: COS-7
# Sequence of Diacylglycerol lipase-beta (Homo sapiens) (Q8NCG7 whole entry): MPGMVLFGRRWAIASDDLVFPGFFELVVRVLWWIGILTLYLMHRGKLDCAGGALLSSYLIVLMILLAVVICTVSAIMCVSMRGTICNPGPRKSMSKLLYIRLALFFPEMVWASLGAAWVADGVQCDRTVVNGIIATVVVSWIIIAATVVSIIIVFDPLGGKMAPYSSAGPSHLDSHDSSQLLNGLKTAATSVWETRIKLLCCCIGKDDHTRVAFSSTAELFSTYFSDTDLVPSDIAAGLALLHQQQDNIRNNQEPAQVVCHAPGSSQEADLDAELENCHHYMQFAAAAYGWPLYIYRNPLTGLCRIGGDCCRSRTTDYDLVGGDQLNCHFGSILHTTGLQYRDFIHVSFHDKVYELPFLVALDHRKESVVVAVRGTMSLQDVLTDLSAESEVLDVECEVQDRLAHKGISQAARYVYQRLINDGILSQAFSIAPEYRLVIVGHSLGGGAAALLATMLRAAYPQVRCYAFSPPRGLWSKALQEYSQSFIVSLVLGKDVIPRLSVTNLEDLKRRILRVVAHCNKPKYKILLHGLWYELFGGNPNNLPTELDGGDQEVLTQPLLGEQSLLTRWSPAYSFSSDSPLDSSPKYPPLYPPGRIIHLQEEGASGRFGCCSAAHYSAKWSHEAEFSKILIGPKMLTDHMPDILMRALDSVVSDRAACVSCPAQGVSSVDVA
# [6] = biological target: Diacylglycerol lipase-alpha (Homo sapiens) (UniProt Q9Y4D2); test: Inhibition of recombinant DAGLalpha overexpressed in african green monkey COS7 cells assessed as accumulation of 2-arachidonoylglycerol […]; type: cell-based; conditions: COS-7
# Sequence of Diacylglycerol lipase-alpha (Homo sapiens) (Q9Y4D2 whole entry): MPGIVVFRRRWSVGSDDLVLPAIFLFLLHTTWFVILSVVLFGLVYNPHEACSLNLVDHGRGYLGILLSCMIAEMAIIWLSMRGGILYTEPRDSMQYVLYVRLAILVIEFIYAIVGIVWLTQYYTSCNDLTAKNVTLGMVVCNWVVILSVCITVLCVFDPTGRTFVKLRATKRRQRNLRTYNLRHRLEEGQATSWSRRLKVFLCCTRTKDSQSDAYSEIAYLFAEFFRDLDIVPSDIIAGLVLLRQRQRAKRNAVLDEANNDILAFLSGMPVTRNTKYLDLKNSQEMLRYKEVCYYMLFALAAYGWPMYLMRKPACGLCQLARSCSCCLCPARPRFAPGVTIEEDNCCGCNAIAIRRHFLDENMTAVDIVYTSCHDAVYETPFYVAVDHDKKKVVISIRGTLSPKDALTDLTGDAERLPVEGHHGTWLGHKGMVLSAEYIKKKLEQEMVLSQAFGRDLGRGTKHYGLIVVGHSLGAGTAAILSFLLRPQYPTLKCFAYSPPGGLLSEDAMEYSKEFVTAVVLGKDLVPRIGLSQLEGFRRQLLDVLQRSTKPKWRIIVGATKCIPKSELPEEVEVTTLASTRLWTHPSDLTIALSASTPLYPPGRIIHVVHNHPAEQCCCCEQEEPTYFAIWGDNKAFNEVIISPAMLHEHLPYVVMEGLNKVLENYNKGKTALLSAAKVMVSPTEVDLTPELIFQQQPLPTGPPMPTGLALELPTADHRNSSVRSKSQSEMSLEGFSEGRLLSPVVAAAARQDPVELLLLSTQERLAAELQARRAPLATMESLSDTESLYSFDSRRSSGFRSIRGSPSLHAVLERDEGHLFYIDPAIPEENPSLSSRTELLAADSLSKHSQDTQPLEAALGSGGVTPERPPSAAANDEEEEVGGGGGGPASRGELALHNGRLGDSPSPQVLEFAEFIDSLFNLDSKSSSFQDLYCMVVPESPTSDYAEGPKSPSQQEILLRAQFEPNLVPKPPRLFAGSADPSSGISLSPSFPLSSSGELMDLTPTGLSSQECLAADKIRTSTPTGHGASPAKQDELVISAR
# [7] = biological target: Fatty-acid amide hydrolase 1 (Homo sapiens, UniProt O00519); test: Inhibition of recombinant FAAH transfected in HEK293T cells by SDS-PAGE using rhodamine-tagged FP probe; type: cell-based, HEK-293T; how it was run: as §2
# Sequence of Fatty-acid amide hydrolase 1 (O00519 whole entry): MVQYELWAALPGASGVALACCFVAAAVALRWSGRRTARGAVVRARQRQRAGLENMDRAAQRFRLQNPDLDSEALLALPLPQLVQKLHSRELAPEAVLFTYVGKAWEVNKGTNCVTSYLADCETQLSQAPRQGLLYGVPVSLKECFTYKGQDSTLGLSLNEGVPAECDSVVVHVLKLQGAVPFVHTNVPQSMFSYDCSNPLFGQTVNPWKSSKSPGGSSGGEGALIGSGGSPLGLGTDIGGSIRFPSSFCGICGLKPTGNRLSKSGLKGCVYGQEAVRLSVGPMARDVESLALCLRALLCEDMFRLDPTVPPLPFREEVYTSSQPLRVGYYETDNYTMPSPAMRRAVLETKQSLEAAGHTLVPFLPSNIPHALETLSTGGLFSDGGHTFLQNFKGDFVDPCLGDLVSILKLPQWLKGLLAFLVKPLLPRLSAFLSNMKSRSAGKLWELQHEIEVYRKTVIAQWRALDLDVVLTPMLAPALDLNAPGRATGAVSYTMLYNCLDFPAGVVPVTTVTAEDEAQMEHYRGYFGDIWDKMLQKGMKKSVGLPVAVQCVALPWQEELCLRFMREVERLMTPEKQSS
SMILES,Activity [1],Activity [2],Activity [3],IC50 [4] [µM],Activity [5],Activity [6],IC50 [7] [µM]
CCCCCCCCCCC[C@@H](C[C@@H]1OC(=O)[C@H]1CCCCCC)OC(=O)[C@H](CC(C)C)NC=O [ORLISTAT],Active,Active,inactive,0.08,Active,Active,> 100
O=C(NCCCCCCNC(=O)ON=C1CCCCC1)ON=C1CCCCC1,Active,Active,inactive,> 100,Active,Active,70
